PAD4 FP inh: human PAD4 inhibitors, primary screen, biochemical, fluorescence polarization, 1536-well format. Protein-arginine deiminase type-4 (Homo sapiens), Q9UM07. recombinant PAD4, RCA probe fluorescence polarization. inhibition, % at 6.36 µM. 330,000 tested, 0.41% active. AID 485272, 2010;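 active means percent inhibition above a cutoff equal to the mean of all tested compounds plus 3 SD, cut at about 15% in these data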;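 further: 0% = PAD4 with RCA probe and DMSO and 100% = probe without PAD4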
Target sequence (Q9UM07 whole entry, looked up): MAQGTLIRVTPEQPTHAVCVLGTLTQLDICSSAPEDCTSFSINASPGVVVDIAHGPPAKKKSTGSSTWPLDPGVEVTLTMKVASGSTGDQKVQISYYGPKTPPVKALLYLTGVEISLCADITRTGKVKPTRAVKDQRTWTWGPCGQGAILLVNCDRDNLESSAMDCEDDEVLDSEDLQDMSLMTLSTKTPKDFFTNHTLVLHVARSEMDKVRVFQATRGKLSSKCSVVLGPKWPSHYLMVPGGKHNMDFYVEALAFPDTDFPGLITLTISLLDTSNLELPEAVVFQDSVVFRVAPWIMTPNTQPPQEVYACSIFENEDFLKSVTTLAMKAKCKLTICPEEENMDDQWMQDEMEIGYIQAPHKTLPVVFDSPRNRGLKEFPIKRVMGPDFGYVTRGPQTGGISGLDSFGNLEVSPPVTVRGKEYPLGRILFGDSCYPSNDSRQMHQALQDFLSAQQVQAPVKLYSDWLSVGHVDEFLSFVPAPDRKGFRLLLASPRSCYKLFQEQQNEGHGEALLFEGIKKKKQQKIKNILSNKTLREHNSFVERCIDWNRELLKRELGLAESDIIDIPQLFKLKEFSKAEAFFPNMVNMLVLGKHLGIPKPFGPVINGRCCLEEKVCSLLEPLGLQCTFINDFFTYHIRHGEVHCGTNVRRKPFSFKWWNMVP
TDP2 inh: human TDP2 enzyme inhibitors, primary screen, biochemical, epi absorbance, recombinant enzyme | Tyrosyl-DNA phosphodiesterase 2 (Homo sapiens), O95551 | T5PNP hydrolysis, p-nitrophenol absorbance 415 nm | inhibition, % at 12.8 µM | 370,000 tested, 0.34% active | AID 720702, 2013;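 active means inhibition above the mean of all tested compounds plus 3 SD, set per campaign, cut at about 25% in these data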;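 further: 0% = DMSO with enzyme and 100% = buffer with substrate but no TDP2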
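System – recombinant human TDP2 · Quantity – TDP2 enzyme at 120 nM final · Doses – single concentration, 12.8 µM nominal, with 1% DMSO · Incubation – 2 h at 37 °C · Measured by – epi absorbance of p-nitrophenol freed from T5PNP by hydrolysis · Read-out – % inhibition relative to enzyme-containing and enzyme-free wells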
Fh CTSL1 inh: Fasciola hepatica cathepsin L1 inhibitors, primary screen, counter-screen for PFM18AAP inhibitor project, biochemical, QFRET, fluorogenic peptide substrate | 300,000 tested, 0.49% active | inhibition, % at 5.96 µM | recombinant F. hepatica cathepsin L1, Z-Leu-Arg-MCA fluorescence;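 active means inhibition above the mean of all tested compounds plus 3 SD, set per screening campaign, cut at about 17% in these data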;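 further: 0% = plate median of test compound wells and 100% = 1 µM Z-Phe-Ala-diazomethylketone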
GSTO1 counter: inhibitors of recombinant GSTO1, primary screen, counter-screen for RBBP9 inhibitor project, biochemical, fluorescence polarization; 300,000 tested, 1.1% active; activity-based probe fluorescence polarization; Glutathione S-transferase omega-1 (Homo sapiens), P78417; inhibition, % at 5.96 µM; AID 1974, 2009;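 active means inhibition above the campaign mean inhibition plus 3 SD, cut at about 35% in these data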;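 further: 0% = GSTO1-1 with DMSO and 100% = wells lacking GSTO1-1 enzyme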
Numbers without * were called inactive; nt = no result shown. This is a sample that favours compounds with a hit; in the whole collection about 1.4% have one here.

SMILES	PAD4 FP inh	TDP2 inh	Fh CTSL1 inh	GSTO1 counter
C=C(CN(C)C)C(=O)c1ccc2c(c1)OCO2	nt	9	nt	nt
C[C@@H]1CCCN1c1ccc2c(c1)OCCCN(C1CC1)S2(=O)=O	nt	-1	nt	nt
Cc1ccc(C(C(=O)NC(C)(C)C)N(CCCN2CCOCC2)C(=O)c2ccc(-c3ccccc3)[nH]2)o1 (stereo unspecified)	-1	-1	3	1
COC(=O)[C@]12C[C@H](CC(=O)NCc3cccc(C(F)(F)F)c3)C(=O)N(Cc3cccc4ccccc34)C1=C[C@H](COCc1ccccc1)O[C@@H]2C	nt	-1	nt	nt
O=C(Nc1ccc2nc(-c3cccs3)[nH]c2c1)c1cccs1	-5	2	17*	-9
O=C1SCCC1NS(=O)(=O)c1ccc([N+](=O)[O-])cc1 (stereo unspecified)	-6	-9	21*	2
Cc1ccc(NC(=O)CSc2nnc([C@H](C)NC(=O)OC(C)(C)C)o2)c(C)c1	-2	-3	4	10
O=C(NCc1ccco1)C1CCCN(S(=O)(=O)c2ccc(F)cc2)C1 (stereo unspecified)	nt	-5	nt	nt
C[C@H]1COc2cccc(N3CCCC3)c2S(=O)(=O)N1C	nt	-9	nt	nt
CSc1ccccc1NC(=O)C1CCN(S(C)(=O)=O)CC1	-2	12	-1	35*
N#Cc1c(N)nc2c3c(sc(=N)c2c1N)NC(=O)CC3c1c(F)cccc1Cl (stereo unspecified)	2	-4	4	35*
Cc1ccc(C)c(S(=O)(=O)Nc2cc(SCC(=O)O)c(O)c3ccccc23)c1	33*	nt	-7	87*
COc1cc2c3nnc(-c4ccc(F)cc4)c-3cn(Cc3cccc(F)c3)c2cc1OC	-1	nt	63*	4
O=C1N=C(N2CCOCC2)S/C1=C/c1ccc(-c2ccccc2Cl)o1	-1	12	34*	-2
Cc1ccc(OC(C)C(=O)N=Nc2c(O)[nH]c3ccc([N+](=O)[O-])cc23)cc1 (stereo unspecified)	-4	21	-3	36*
O=C(Nc1cc(S(=O)(=O)N2CCOCC2)ccc1N1CCCC1)c1cc2c(s1)CCCC2	nt	-9	nt	nt
O=C(NC1CCCCCCC1)c1cc([N+](=O)[O-])ccc1Cl	2	3	-5	4
Cc1[nH]n(-c2ccccc2)c(=O)c1-c1ccccc1	2	8	4	-8
Cc1noc(NS(=O)(=O)c2ccc(NC(=O)CC34CC5CC(CC(Br)(C5)C3)C4)cc2)c1C	7	6	20*	8
O=C(c1ccc(Cl)c(S(=O)(=O)N2CCCC2)c1)N1CCOCC1	-5	3	0	4
O=C1CCN(CCc2ccccc2)CCN1[C@H](CSc1ccc(Br)cc1)c1ccccc1	-1	-1	-1	-3
COc1ccc(NC(=O)Cn2c(=O)sc3ccccc32)c(OC)c1	3	-2	21*	7
c1coc(C2Nc3cccc4cccc(c34)N2)c1	-3	nt	0	50*
C[C@H]1[C@@H](NS(=O)(=O)c2ccccc2[N+](=O)[O-])CC[C@@]23CCCN2C(=O)CCC[C@@H]13	nt	0	nt	nt
Cc1cccc(NC(=O)C2CCCN2S(=O)(=O)c2cccc3cccnc23)c1C (stereo unspecified)	nt	3	nt	nt
SMILES	PAD4 FP inh	TDP2 inh	Fh CTSL1 inh	GSTO1 counter
CCCCS(=O)(=O)/C=C\C=C/S(=O)(=O)CCCC	0	nt	64*	10
[O-][n+]1cccc2c(Br)cc(Br)c(O)c21	1	3	1	46*
Cc1cc(C(=O)N2CCC2(C)C(=O)NS(=O)(=O)c2ccc(Cl)cc2)nn1C (stereo unspecified)	nt	2	nt	nt
COC(=O)c1cccc2nc3c(C(C)O)cccc3nc12 (stereo unspecified)	-6	-15	87*	7
CC1CCCCC1NC(=O)/C=C/c1nc2ccccc2s1 (stereo unspecified)	-3	2	23*	-11
COC(=O)[C@H]1C[C@@]2(N3CCCCC3)c3ccccc3N[C@H]2N1S(=O)(=O)c1ccc([N+](=O)[O-])cc1	nt	9	nt	nt
c1ccc2cc3[nH]c(CNc4nc(N5CCOCC5)nc5c4ncn5-c4ccsc4)nc3cc2c1	nt	-2	nt	nt
COCCCNC(=O)c1ccc2c3c(onc13)-c1ccccc1C2=O	-16	nt	22*	44*
CCOC(=O)CNC(=O)CSc1nc(C)cc(C)c1C#N	-4	-4	-3	-1
O=C(Nc1nc2c(s1)CCCC2)Oc1ccccc1	1	-5	28*	5
COc1cccc(CC(O)CC2c3c(cc4c(c3OC)OCO4)CCN2C)c1 (stereo unspecified)	nt	-2	nt	nt
O=C(O)c1cc(O)c2c(c1)C(=O)c1cccc(O)c1C2=O	-3	0	0	50*
COc1ccc(OC)c(Nc2nc(C)nc3c2oc2ccccc23)c1	1	4	1	-4
O=C(N/C(=C/C=C/c1ccccc1)C(=O)N1CCCCC1)c1ccc([N+](=O)[O-])cc1	1	8	18*	0
CC1(C)C(/C=C/C=C/C=C/C=C2\N(CCCCS(=O)(=O)O)c3ccc4ccccc4c3C2(C)C)=[N+](CCCCS(=O)(=O)[O-])c2ccc3ccccc3c21	-35	nt	-1	41*
CS(=O)(=O)N[C@@H]1C[C@@H]2O[C@H](CO)CC[C@@H]2O[C@@H]1CCc1ccc(/C=C/c2ccccc2)cc1	nt	9	nt	nt
C/C(=N/NC(=O)CSc1nnc(-c2ccccc2)n1-c1ccc(Cl)cc1)c1cccc(O)c1	nt	-1	nt	nt
CC1=NN(c2ccc(C(=O)O)cc2)C(=O)CC1	3	-2	-1	3
COc1c2c(cc3c1c(=O)c1ccccc1n3C)OCO2	nt	0	nt	nt
O=C(CN1CCN(c2cccc(Cl)c2)CC1)N1CCCC1	-2	-8	2	-1
CC(C)c1ccc(S(=O)(=O)/N=C2/C=C(Sc3ncn[nH]3)C(=O)c3ccccc32)cc1	38*	nt	101*	85*
C[n+]1cccc(C2C(C#N)=C(N)Oc3c2ccc2ccccc32)c1 (stereo unspecified)	-11	0	7	37*
OCCC1CN(Cc2cccn2-c2ccccn2)CCN1C1CCCCC1 (stereo unspecified)	3	-13	74*	1
CC(=O)Nc1ccc(NC(=O)CC2SC(=O)N(CC(=O)c3ccccc3)C2=O)cc1 (stereo unspecified)	5	11	96*	4
Brc1cc2c(cc1Br)OCCOCCOCCO2	6	-16	0	37*
C=C(C)CN(CC)c1nc(N)c2c(N)nc3c(c2c1C#N)CC(=O)N3C12CC3CC(CC(C3)C1)C2	-2	-1	4	26
O=C(CSc1nnc(-c2cccnc2)n1-c1ccccc1)Nc1ccc(OCc2ccccc2)cc1	nt	4	nt	nt
Cc1cc(-c2ccccc2C(=O)O)on1	5	2	-2	-5
CCC(Cc1ccccc1)NS(=O)(=O)c1ccc2c(c1)NC(=O)CO2 (stereo unspecified)	2	-5	0	22
O=C1C2CC=C(Cl)CC2C(=O)N1CCCCCCN1C(=O)C2CC=C(Cl)CC2C1=O (stereo unspecified)	-3	-6	42*	23
